This note sets out measurements from ChEMBL document CHEMBL2390903, “Anti-tubercular agents. Part 7: a new class of diarylpyrrole-oxazolidinone conjugates as antimycobacterial agents” (Eur J Med Chem, 2013).

Values after ≈ are worked out from the molar mass of the structure shown.

Data set [1] has as its system Micrococcus luteus. The experiment in a line: Antibacterial activity against Micrococcus luteus MTCC 2470 assessed as growth inhibition at 20 ug/mL after 24 hrs. The format is functional. The following applies: MTCC 2470, 24 h, read-out: IZ.
A short description of data set [2]: Selectivity index, ratio of IC50 for mouse J744 cells to MIC for Mycobacterium tuberculosis H37Rv. In kind it is functional.
The subject of data set [3] is Mycobacterium tuberculosis. The experiment in a line: Antitubercular activity against Mycobacterium tuberculosis H37Rv assessed as growth inhibition after 2 to 3 weeks by broth microdilution method. In kind it is functional. In a few lines:
(§1)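 Primary screen of all compounds against H37Rv at a single concentration in triplicate by microplate dilution. Actives then went to MIC determination by broth microdilution against H37Rv, rifampicin-resistant and XDR-1 isolates. Plates incubated 2–3 weeks at 37 °C in a CO2 incubator. MIC read visually as absence of growth turbidity. Rifampicin and linezolid served as reference drugs.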
A general note: In broth dilution the organism is exposed to a series of concentrations in liquid medium.

For data set [4], the system named is Mycobacterium tuberculosis. In words: Antitubercular activity against Mycobacterium tuberculosis XDR-1 assessed as growth inhibition after 2 to 3 weeks by broth microdilution method. In kind it is functional. The gist of the method: as §1
Data set [5] is described as follows: Cytotoxicity against mouse J744 cells assessed as growth inhibition at 40 ug/mL after 24 hrs by MTT assay relative to control. The note with it: read-out: GI. The format is cell-based. In a few lines: (§2)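 Mouse J-774 macrophages exposed to test material (40) in RPMI with 10% FCS for 24 h at 37 °C under CO2. MTT then added with a further 3 h incubation. Formazan absorbance read at […]. Percent cytotoxicity calculated relative to untreated cells.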
(Formazan colour is commonly taken as a measure of viable cells.)

The next data set relates to Escherichia coli. The experiment in a line: Antibacterial activity against Escherichia coli MTCC 739 assessed as growth inhibition after 24 hrs by agar dilution method. The format is functional. The following applies: MTCC 739, 24 h. On the technique in general: In agar dilution the substance is mixed into plates at graded concentrations.
The test system of data set [6] is Bacillus subtilis. The experiment in a line: Antibacterial activity against Bacillus subtilis MTCC 121 assessed as growth inhibition after 24 hrs by agar dilution method. The format is functional. The following applies: MTCC 121, 24 h.
Data set [7] has as its system Staphylococcus. The experiment in a line: Antibacterial activity against 16-membered ring macrolide- lincosamide-streptogramin B-resistant Staphylococcus MTCC 2940 assessed as growth inhibition after 24 hrs by agar dilution method. In kind it is functional. The following applies: MTCC 2940, 24 h.
For data set [8], the system named is Staphylococcus aureus. In words: Antibacterial activity against Staphylococcus aureus MTCC 96 assessed as growth inhibition at 20 ug/mL after 24 hrs. The format is functional. The note with it: MTCC 96, 24 h, read-out: IZ.
Data set [9] concerns Bacillus subtilis. In words: Antibacterial activity against Bacillus subtilis MTCC 121 assessed as growth inhibition at 20 ug/mL after 24 hrs. The format is functional. The note with it: MTCC 121, 24 h, read-out: IZ.
The nature of data set [10]: Cytotoxicity against mouse J744 cells assessed as growth inhibition after 24 hrs by MTT assay. In kind it is cell-based. The following applies: J744, 24 h. In a few lines:
as §2

A further data set deals with Pseudomonas aeruginosa. In words: Antibacterial activity against Pseudomonas aeruginosa MTCC 2453 assessed as growth inhibition after 24 hrs by agar dilution method. The format is functional. The note with it: MTCC 2453, 24 h.
The test system of data set [11] is Staphylococcus aureus. In words: Antibacterial activity against Staphylococcus aureus MTCC 96 assessed as growth inhibition after 24 hrs by agar dilution method. In kind it is functional. The following applies: MTCC 96, 24 h.
Data set [12] relates to Micrococcus luteus. The experiment in a line: Antibacterial activity against Micrococcus luteus MTCC 2470 assessed as growth inhibition after 24 hrs by agar dilution method. The format is functional. The following applies: MTCC 2470, 24 h.
The test system of data set [13] is Staphylococcus. The experiment in a line: Antibacterial activity against 16-membered ring macrolide- lincosamide-streptogramin B-resistant Staphylococcus MTCC 2940 assessed as growth inhibition at 20 ug/mL after 24 hrs. In kind it is functional. The note with it: MTCC 2940, 24 h, read-out: IZ.
Data set [14] relates to Staphylococcus. In words: Antibacterial activity against 16-membered ring macrolide- lincosamide-streptogramin B-resistant Staphylococcus MTCC 2940 assessed as growth inhibition at 20 mg/mL after 24 hrs. In kind it is functional. The following applies: MTCC 2940, 24 h, read-out: IZ.
For data set [15], the system named is Bacillus subtilis. In words: Antibacterial activity against Bacillus subtilis MTCC 121 assessed as growth inhibition at 20 mg/mL after 24 hrs. The format is functional. The note with it: MTCC 121, 24 h, read-out: IZ.

Usually MIC stands for the lowest concentration that inhibits growth of the organism. Usually IC50 stands for the concentration that gives 50% inhibition. In the case of `CC(=O)NC[C@H]1CN(c2ccc(N3CCN(Cc4cc(-c5ccc(C(C)C)cc5)n(-c5ccc(F)cc5F)c4C)CC3)c(F)c2)C(=O)O1`, the zone of inhibition at 20 µg/mL turned out to be 18 mm in the data set with Micrococcus luteus [1], 16 mm in the data set with Staphylococcus aureus [8], 12 mm in the data set on Bacillus subtilis [9] and 15 mm with Staphylococcus [13]. Further, the “Selectivity Index” value in data set [2] was greater than 10. Besides, the MIC in data set [3] is 4 µg/mL (≈ 6.06 µM); in [4], 16 µg/mL (≈ 24.3 µM); in the data set with Escherichia coli it was greater than 40 µg/mL; in the data set on Bacillus subtilis [6], 1.5 µg/mL (≈ 2.27 µM); in the data set on Staphylococcus [7], 6 µg/mL (≈ 9.09 µM); in the data set with Pseudomonas aeruginosa it was greater than 40 µg/mL. Further, the results for the minimal inhibitory concentration (MIC) with Staphylococcus aureus [11] and with Micrococcus luteus [12] were 2 µg/mL (≈ 3.03 µM) and 3 µg/mL (≈ 4.55 µM), respectively. The inhibition at 24 h, 40 ug/mL in data set [5] came out at 40.2%. In addition, the IC50 in data set [10] is greater than 40 µM.
As to `Cc1c(CN2CCN(c3ccc(N4C[C@H](Cn5cc(-c6ccccn6)nn5)OC4=O)cc3F)CC2)cc(-c2ccc(F)cc2F)n1-c1ccc(F)cc1`, the zone of inhibition at 20 µg/mL with Micrococcus luteus [1] worked out at 36 mm; in the data set with Staphylococcus aureus [8], 39 mm; with Bacillus subtilis [9] it was 24 mm; with Staphylococcus [13], 40 mm. Moreover, the “Selectivity Index” value in data set [2] is given as greater than 10. Further, the minimal inhibitory concentration (MIC) in data set [3] was 4 µg/mL (≈ 5.53 µM); in data set [4], 16 µg/mL (≈ 22.1 µM); in the data set on Escherichia coli it was greater than 40 µg/mL; with Bacillus subtilis [6] it was 1 µg/mL (≈ 1.38 µM); in the data set on Staphylococcus [7], 6 µg/mL (≈ 8.3 µM); with Pseudomonas aeruginosa, greater than 40 µg/mL. Also, the MIC was 0.5 µg/mL (≈ 0.692 µM) in the data set on Staphylococcus aureus [11] and 3 µg/mL (≈ 4.15 µM) in the data set with Micrococcus luteus [12]. Further, the inhibition at 24 h, 40 ug/mL in [5] was 31.9%. Moreover, in [10], the IC50 was greater than 40 µM.
Consider `CC(=O)NC[C@H]1CN(c2ccc(N3CCOCC3)c(F)c2)C(=O)O1` [LINEZOLID], for which the values for the zone of inhibition at 20000 µg/mL in the data set with Staphylococcus [14] and with Bacillus subtilis [15] were 18 mm and 20 mm, respectively. For the same compound, the MIC in [3] came out at 1 µg/mL (≈ 2.96 µM); in data set [4], 4 µg/mL (≈ 11.9 µM); in the data set with Bacillus subtilis [6] it was 0.5 µg/mL (≈ 1.48 µM); in the data set with Staphylococcus [7], 0.5 µg/mL (≈ 1.48 µM); in the data set on Staphylococcus aureus [11], 1.5 µg/mL (≈ 4.45 µM); in the data set with Micrococcus luteus [12], 1 µg/mL (≈ 2.96 µM).
